# This is a sample that favours compounds with a hit; in the whole collection about 2.9% have one here.
# HTR1E antagonist – antagonists of human 5-HT1E serotonin receptor; inhibition, % at 6 µM; actives 0.99% (n = 65,000); CHO 5-HT1E Ga15 NFAT-bla reporter, FRET, antagonist; P28566;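 active means inhibition above a set limit, the mean inhibition across every tested compound plus 3 SD, cut at about 29% in these data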;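 further: signal is the 460 over 535 nm emission ratio of beta-lactamase substrate; 0% = agonist plus DMSO wells and 100% = wells without agonist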
# S1P3 agonist – S1P3 (human) receptor agonism | Q99500 | S1P3 NFAT-BLA reporter cells, FRET ratio; relative to 1 µM S1P, basal subtracted | activation, % at 4.5 µM | actives 0.1% (n = 60,000) | AID 373;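 active means activation above the screen-wide mean plus 3 SD, cut at about 4.5% in these data, passing the limit was not always enough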
# Target sequence (Q99500 whole entry, looked up): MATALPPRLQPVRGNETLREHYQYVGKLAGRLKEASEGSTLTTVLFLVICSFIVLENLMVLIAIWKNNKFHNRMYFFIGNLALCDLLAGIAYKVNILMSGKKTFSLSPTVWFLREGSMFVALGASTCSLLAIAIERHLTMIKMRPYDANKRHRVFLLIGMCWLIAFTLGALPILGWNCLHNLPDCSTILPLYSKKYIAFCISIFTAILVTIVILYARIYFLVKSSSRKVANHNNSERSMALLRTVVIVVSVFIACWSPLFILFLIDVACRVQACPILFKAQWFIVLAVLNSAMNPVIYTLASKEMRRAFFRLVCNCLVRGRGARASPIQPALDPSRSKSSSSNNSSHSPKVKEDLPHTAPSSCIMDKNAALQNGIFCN
#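 Measure – % activation relative to 1 µM S1P (100%), per plate · System – stable CHO line with human S1P3, Gα16, NFAT-BLA reporter · Timing – cells plated overnight, compound 4 h 37 °C, substrate 2 h RT · Technique – fluorescent BLA substrate, ex 405 nm, em 460/535 nm ratio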
# 5HT1a antag – 5-HT1a (human) receptor antagonism | P08908 | CHO 5-HT1a Ga15 NFAT-bla reporter, antagonist mode | inhibition, % at 10 µM | actives 0.68% (n = 62,000) | AID 612;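 active means inhibition above the mean of all tested compounds plus 3 SD, cut at about 43% in these data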;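 further: receptor stimulated by 5-CT agonist at 100 nM near EC80; beta-lactamase reporter measured by ratiometric fluorescence of a cleavable substrate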
# S1P1 ag pot – agonists and agonism potentiators of human S1P1 receptor. P21453. S1P1 CRE-bla cells, forskolin, beta-lactamase FRET, potentiator mode; S1P1 agonist co-added at EC20, 2 nM; 100% = saturating reference agonist, 0% = basal. activation, % at 9.5 µM. actives 0.57% (n = 56,000). AID 449;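 active means activation above a cutoff set at the mean activation of all tested compounds plus 3 SD, cut at about 54% in these data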;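 further: forskolin at 4 µM as EC80 and the EC20 agonist is SEW2871; 100% = SEW2871 at its EC100 plus forskolin at EC80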
# HTR1A agonist – agonists of human 5-HT1a serotonin receptor. P08908. CHO 5-HT1a Ga15 NFAT-bla reporter, FRET ratio; 0% basal, 100% maximal reference agonist. activation, % at 10 µM. actives 0.56% (n = 65,000);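 active means activation above the screen-wide mean activation plus 3 SD, cut at about 19% in these data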;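 further: 0% = DMSO wells and 100% = 5-CT at EC100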
# 5HT1E ag – activates the human 5-HT1E serotonin receptor | actives 0.69% (n = 65,000) | P28566 | activation, % at 6 µM | AID 574 | CHO 5-HT1E Ga15 NFAT-bla reporter, FRET; 0% DMSO wells, 100% control agonist wells;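 active means activation above a set limit, the screen-wide mean activation plus 3 SD, cut at about 8.5% in these data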;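 further: 100% = positive control agonist at 1 µM giving full maximal response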
# * = called active by the depositor; x = not tested or not shown.
SMILES,HTR1E antagonist,S1P3 agonist,5HT1a antag,S1P1 ag pot,HTR1A agonist,5HT1E ag
Brc1ccc(-c2cnc(-c3cccs3)o2)cc1,-14,0,19,-26,-2,0
O=C(O)CCCNS(=O)(=O)c1cccs1,11,-1,7,-3,20*,-1
CCCCC(c1nnnn1CC1CCCO1)N1CCN(c2cccc(C)c2C)CC1 (stereo not drawn),3,-1,38,14,1,38*
CN(C)CCCn1c(NC(=O)C2CCCCC2)nc2ccccc21,-7,-2,x,17,0,54*
OCCCc1nc2n(n1)C(c1ccccc1Cl)C=C(c1cccs1)N2 (stereo not drawn),50*,-1,44*,23,-4,-1
O=C(Nc1ccc(Oc2ccccc2)cc1)c1cnc2n(c1=O)CCS2,11,-1,-3,94*,2,0
COc1cccc(C(=O)CSc2nnc(COc3cccc4cccnc34)o2)c1,12,-1,6,1,46*,-2
COc1ccc(-c2cc(CCCC(=O)NCCc3ccc(OC)cc3OC)no2)cc1,6,0,14,18,-1,12*
c1ccc(CC2CCN(c3nnnn3-c3ccccc3)CC2)cc1,32*,-1,8,24,-1,-1
COc1ccc(NS(=O)(=O)c2coc(C(N)=O)c2)cc1Cl,-7,-1,-3,-2,-3,2
Cc1csc(NC(=O)CSc2nnc3ncccn23)n1,-5,1,-6,2,-2,1
Cc1cc(C)c2nc(Nc3nc(C)cc(=O)[nH]3)nc(C)c2c1,18,1,-30,-228,3,1
CCOC(=O)c1cnc(-n2nc(C)cc2C)nc1NC1CCCCC1,11,-2,48*,110*,0,0
CC(C)Cc1nnc(NC(=O)CSc2ncn[nH]2)s1,2,0,-8,-14,112*,6
O=C(NCCOc1ccccc1)c1n[nH]c(=O)c2ccccc12,4,0,-13,-1,2,0
O=C(C1CCCN(S(=O)(=O)c2ccc(Br)s2)C1)N1CCCCCC1 (stereo not drawn),2,x,6,x,37*,-1
CCOc1cccc(-c2nnc3n2N=C(c2cc(OC)ccc2OC)CS3)c1,61*,x,31,x,1,0
CN(C)CCN(Cc1ccccc1)c1ccnc(N(C)C)c1C#N,6,-1,-1,x,4,21*
COC(=O)CSc1nnc([C@H](Cc2ccccc2)NC(=O)OC(C)(C)C)o1,3,0,2,-6,0,-1
CCOC(=O)Cc1nnc2c(Nc3ccc(Cl)cc3)nc3nonc3n12,2,0,9,45,-1,0
CCOc1ccc2[nH]c(=O)c(CN(Cc3cccs3)Cc3nnnn3C(C)(C)CC)cc2c1,17,0,32,9,7,9.5*
N#Cc1ccc(NC(=O)Nc2ccc(Cl)cc2)cc1,14,0,42,129*,-2,0
CCOC(=O)/N=C(/NC(=O)Nc1ccc(C(=O)OCC)cc1)OC,13,-1,-5,20,1,9.3*
CCc1nc2ccccc2n1CCC(C)C,0,-1,6,0,-1,1
COc1ccc(NS(=O)(=O)c2cc(C)ccc2NC(=O)c2cc(C)oc2C)cc1,61*,-1,63*,-13,0,0
SMILES,HTR1E antagonist,S1P3 agonist,5HT1a antag,S1P1 ag pot,HTR1A agonist,5HT1E ag
COC(=O)c1c(-c2cccs2)csc1NC(=O)c1cccnc1,6,-1,-19,-30,1,1
COc1ccc(C(c2c(O)ccc3ccccc23)N2CCOCC2)c(OC)c1 (stereo not drawn),16,-2,107*,110*,-7,-1
CCOc1cc(C(=O)Nc2ccc3c(c2)OCO3)ccc1OC(F)F,26,0,9,10,6,0
CC(=O)OC(C(=O)NC1CCCCC1)c1ccc(C)cc1 (stereo not drawn),7,0,16,3,-4,32*
CCCC(c1nnnn1C1CCCCC1)N1CCN(c2ncccn2)CC1 (stereo not drawn),2,-1,8,0,1,0
CC(C)c1ccc(S(=O)(=O)N2CCN(C(=O)c3cccc(F)c3)CC2)cc1,5,-1,-4,-13,1,0
Cc1cc(C)n(-c2nc(SCC(=O)NCC3CCCO3)c3c4c(sc3n2)CCCC4)n1 (stereo not drawn),15,-2,23,-3,-3,-1
COc1cccc(-c2nnc3n2N=C(C(C)(C)C)CS3)c1,51*,x,76*,x,-1,-1
COc1ccc(-n2nc3ccc(NS(C)(=O)=O)cc3n2)cc1Cl,11,-1,10,103*,-2,0
O=C1CC(Sc2nnc(-c3ccccc3O)o2)C(=O)N1c1ccccc1 (stereo not drawn),3,0,12,0,-2,1
COc1cc(N2C(=O)NC3CC2(C)Oc2ccc(Br)cc23)cc(OC)c1OC (stereo not drawn),1,-2,11,-5,-2,0
Cc1c(Cl)cccc1NC(=O)c1cc(C2CC2)on1,2,-1,9,23,-3,0
N#CCCN1CCN(S(=O)(=O)c2ccc(S(=O)(=O)NC3CCCC3)cc2)CC1,2,0,6,-6,-1,0
COC(=O)c1ccc(CSc2nnc(SCc3ccc(C(=O)OC)o3)s2)o1,3,0,12,12,-1,-1
CCCCCOC(=O)NCC(O)c1ccccc1 (stereo not drawn),-3,-1,-4,-38,1,-1
CCOC(=O)C(C)Oc1cccc2c(=O)n(CC(=O)NCc3ccco3)ccc12 (stereo not drawn),38*,-2,14,34,-4,0
COC(=O)CNc1nc(C2CC2)nc2c1nnn2Cc1ccccc1Cl,11,-2,5,5,-2,0
CCN(CC)c1nc(Nc2ccccc2)nc(Oc2ccc(=O)[nH]n2)n1,22,-2,14,-15,-4,0
CCCOc1ccccc1C1CC(=O)NC2=C1C(=O)CCC2 (stereo not drawn),13,0,12,-20,-3,0
Cc1onc(-c2ccccc2)c1C(=O)Nc1cc(C(F)(F)F)ccc1N1CCOCC1,41*,-1,26,6,-4,0
Cc1ccc(C(=O)C2CCN(CC(=O)Nc3ccc(N(C)C)cc3)CC2)cc1,4,-1,-7,9,2,12*
COc1cc(CN2CCN(c3cccc(C)c3C)CC2)cc(Br)c1O,2,-2,10,-20,1,36*

# Compound activity (PubChem)
